The values below come from paper PMC5302092 (Cell, 2017).

The target of one experiment is cathepsin L (Homo sapiens, UniProt P07711). As to the kind of experiment: in vitro protease inhibition assay, cathepsin L. Format: biochemical. The note with it: result in words. The essentials: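 Commercial cathepsin L (0.02 μg/ml) in 50 mM MES pH 5.5 with 5 mM DTT. Substrate z-FR-AMC at 20 μM added last to the enzyme/test compound mix; final DMSO below 5%. Fluorescence read-out; leupeptin as positive control. Normalized activity data were curve-fitted.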
Chain of cathepsin L (P07711 114-333, species assumed): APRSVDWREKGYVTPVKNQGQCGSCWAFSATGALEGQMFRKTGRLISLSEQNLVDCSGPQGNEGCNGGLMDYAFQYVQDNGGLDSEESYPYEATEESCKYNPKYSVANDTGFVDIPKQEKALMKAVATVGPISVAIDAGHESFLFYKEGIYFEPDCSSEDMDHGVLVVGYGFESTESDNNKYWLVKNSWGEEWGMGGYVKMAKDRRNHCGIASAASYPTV

A further experiment concerns the target cathepsin S (Homo sapiens, UniProt P25774). The experiment can be described thus: in vitro protease inhibition assay, cathepsin S. The experiment is classed as biochemical. Conditions: read-out: activity against cathepsin S (IC50). The essentials: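 Commercial cathepsin S pre-activated for 2 h at 10 μg/ml in 50 mM MES pH 5.5 with 5 mM DTT, then diluted to 100 ng/ml. Assayed with 10 μM z-FR-AMC, which was added last to the enzyme/test compound mix; final DMSO below 5%. Fluorogenic read-out; leupeptin as positive control. Normalized activity data fitted to give IC50.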

In experiment [1] the target is cathepsin L (CTSL1) catalytic cysteine Cys138 (Homo sapiens, UniProt P07711). As to the kind of experiment: competitive isoTOP-ABPP, THP-1 membrane fraction, cathepsin L. The experiment is classed as binding. Conditions: 250 nM, THP-1 membranes; R > 5 = targeted. The essentials:
(§1)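 THP-1 cells grown in RPMI with 10% FBS, penicillin, streptomycin, glutamine and 50 μM βME (37 °C, 5% CO2, <10 passages). Differentiated with 200 nM PMA for 18 h, then 3 more days. Sonicated lysate spun at 100,000 g for 45 min; membrane fraction set to 1.5 mg/mL. Test compound (final 25 μM, 2.5 μM or 250 nM) or 1% TFA water vehicle for 30 min, then 100 μM IA-alkyne for 30 min, ambient temperature.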

Experiment [2] concerns the target cathepsin C (CTSC) catalytic cysteine Cys258 (Homo sapiens, UniProt P53634). As to the kind of experiment: competitive isoTOP-ABPP, THP-1 membrane fraction, cathepsin C. Format: binding. The essentials: as §1
The target of a further experiment is cathepsin B (CTSB) (Homo sapiens, UniProt P07858). The experiment can be described thus: competitive isoTOP-ABPP, THP-1 membrane fraction, cathepsin B. The note with it: 250 nM, THP-1 membranes. The experiment is classed as binding. The essentials:
as §1

Another experiment deals with T1, cathepsin H (CTSH) (Homo sapiens, UniProt P09668).
T1 sequence (P09668 98-335): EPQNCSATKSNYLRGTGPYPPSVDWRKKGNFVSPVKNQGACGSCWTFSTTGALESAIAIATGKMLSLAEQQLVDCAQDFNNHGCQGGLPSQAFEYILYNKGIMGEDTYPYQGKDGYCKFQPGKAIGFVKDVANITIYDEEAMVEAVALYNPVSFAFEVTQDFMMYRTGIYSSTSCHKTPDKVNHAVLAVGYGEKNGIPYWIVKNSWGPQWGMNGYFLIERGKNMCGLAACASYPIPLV
The experiment can be described thus: competitive isoTOP-ABPP, THP-1 membrane fraction, cathepsin H. The experiment is classed as binding. The note with it: 250 nM, THP-1 membranes. The essentials:
as §1

Another experiment addresses cathepsin S (CTSS) (Homo sapiens, UniProt P25774). As to the kind of experiment: competitive isoTOP-ABPP, THP-1 membrane fraction, cathepsin S. The experiment is classed as binding. The essentials: as §1
For a further experiment, the target named is cathepsin Z (CTSZ) (Homo sapiens, UniProt Q9UBR2). The experiment can be described thus: competitive isoTOP-ABPP, THP-1 membrane fraction, cathepsin Z. Format: binding. The essentials: as §1
Chain of cathepsin Z (CTSZ) (Q9UBR2 62-303): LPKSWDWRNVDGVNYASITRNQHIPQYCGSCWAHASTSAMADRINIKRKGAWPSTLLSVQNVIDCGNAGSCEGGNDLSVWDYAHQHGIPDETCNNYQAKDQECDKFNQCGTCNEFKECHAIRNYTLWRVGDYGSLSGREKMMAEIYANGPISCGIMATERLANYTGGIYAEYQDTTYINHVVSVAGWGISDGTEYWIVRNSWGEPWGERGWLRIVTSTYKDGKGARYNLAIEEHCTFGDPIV
A short description of experiment [3]: competitive isoTOP-ABPP, proteome-wide cysteine selectivity. Format: binding, human. The note with it: THP-1, Ramos, H1975 proteomes. The essentials: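 Proteomes came from THP-1 (RPMI, 10% FBS, βME, PMA-differentiated), Ramos (RPMI, 10% FBS) and H1975 (DMEM, 20% FBS) cells. Sonicated and split at 100,000 g into soluble and membrane fractions (1.5 mg/mL); some lysed into sodium acetate at pH 5 or 5.5. Test compound or vehicle for 30 min, then 100 μM IA-alkyne for 30 min, then isotopic biotin-tag click, enrichment, trypsin/TEV digests and LC-MS/MS. Cysteines with heavy/light MS1 ratio R > 5 called targeted.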

The structures appear in SMILES notation. Residues, ends and D or L forms follow the SMILES beside them. *: point of attachment. Octanoyl = CCCCCCCC(=O)*

Chain of cathepsin S (CTSS) (P25774 115-331): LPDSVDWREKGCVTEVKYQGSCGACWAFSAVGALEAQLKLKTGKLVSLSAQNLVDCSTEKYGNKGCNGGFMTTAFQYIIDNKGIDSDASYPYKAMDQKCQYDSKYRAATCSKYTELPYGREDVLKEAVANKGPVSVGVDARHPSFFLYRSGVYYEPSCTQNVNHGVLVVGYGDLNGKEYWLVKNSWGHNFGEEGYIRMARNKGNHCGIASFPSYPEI
Chain of cathepsin C (CTSC) catalytic cysteine Cys258 (P53634 25-463): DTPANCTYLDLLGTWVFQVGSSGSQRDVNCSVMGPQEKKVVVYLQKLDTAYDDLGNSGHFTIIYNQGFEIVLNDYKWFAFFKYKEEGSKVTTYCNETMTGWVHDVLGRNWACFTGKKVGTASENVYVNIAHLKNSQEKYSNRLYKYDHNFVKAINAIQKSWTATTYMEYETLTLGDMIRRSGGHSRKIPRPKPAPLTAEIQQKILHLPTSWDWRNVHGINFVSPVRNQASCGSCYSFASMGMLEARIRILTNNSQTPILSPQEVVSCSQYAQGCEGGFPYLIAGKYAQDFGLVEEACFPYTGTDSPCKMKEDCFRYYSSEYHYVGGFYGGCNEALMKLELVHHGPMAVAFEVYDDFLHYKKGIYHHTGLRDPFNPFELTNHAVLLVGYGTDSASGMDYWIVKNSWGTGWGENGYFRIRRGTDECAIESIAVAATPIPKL
Chain of cathepsin S (P25774 115-331, species assumed): as the sequence (P25774 115-331) above
Chain of cathepsin L (CTSL1) catalytic cysteine Cys138 (P07711 114-333): as the sequence (P07711 114-333, species assumed) above

Regarding `CCCCCCCC(=O)N[C@@H](CCSC)C(=O)N[C@H](C=O)Cc1ccccc1` [Compound 16, N-octanoyl-Met-Phe-H] (Octanoyl-Met-Phe-aldehyde), the “inhibitory activity against cathepsin L (IC50)” value on cathepsin L was “undetectable activity”. In addition, the concentration for half-maximal inhibition (IC50) on cathepsin S amounted to 13 nM.
With `N[C@@H](Cc1ccccc1)C(=O)N[C@H](C=O)Cc1ccccc1` [Phe-Phe-H] (H-Phe-Phe-aldehyde), the “R value (heavy/light MS1 ratio), blockade of IA-alkyne labeling of CTSL1 Cys138” value in experiment [1] was above 20. The “R value (heavy/light MS1 ratio), CTSC catalytic cysteine Cys258” value in experiment [2] (250 nM, THP-1 membranes) was above 2.78. Further, the “R value (heavy/light MS1 ratio), CTSC” value in experiment [2] (25 μM, THP-1) is reported as above 5. Besides, at cathepsin B (CTSB), the “R value (heavy/light MS1 ratio), CTSB” value was below 2.0. For the same compound, the “R value (heavy/light MS1 ratio), CTSH” value at cathepsin H (CTSH) is recorded as below 2.0. Further, the “R value (heavy/light MS1 ratio), CTSS” value on cathepsin S (CTSS) (250 nM, THP-1 membranes) is recorded as below 2.0; at cathepsin S (CTSS) (25 μM, THP-1), above 5. Moreover, the “R value (heavy/light MS1 ratio), CTSZ” value on cathepsin Z (CTSZ) (250 nM, THP-1 membranes) is listed as below 2.0; at cathepsin Z (CTSZ) (25 μM, THP-1) it was above 5. In addition, the “R value (heavy/light MS1 ratio), non-cathepsin cysteines (no additional targets)” value in [3] is reported as below 2.0.
